Source: ChEMBL document CHEMBL1132142, “Extension of the polyanionic cosalane pharmacophore as a strategy for increasing anti-HIV potency” (J Med Chem, 1999)
Blank lines part the entries; values can stand above or below the molecule they belong to.

What was measured:
MT4 [1] = assay: The compound was evaluated for inhibition of cytopathic effect of HIV-1 IIIB in MT-4 cells; format: functional, cell-based, Homo sapiens
MT4 [2] = assay: The compound was evaluated for cytotoxicity in MT-4 cells; format: functional, Homo sapiens
In short: (§1)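 Uninfected cells (CEM-SS or MT-4, per line) were incubated with the drug in a microtiter XTT assay. Viability was expressed as percent of the uninfected drug-free control. CC50 is the concentration causing 50% cell death. Triplicates were run per plate on two sister plates, and the two plate values were averaged.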

CEM-SS [3] = assay: The compound was evaluated for inhibition of cytopathic effect of HIV-1 RF in CEM-SS cells; format: functional, cell-based, Homo sapiens
In short: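 XTT-based microtiter cytoprotection assay measuring protection from HIV-1-induced cytopathic effect, read as percent of the uninfected drug-free control. EC50 is the concentration giving 50% protection in infected cultures. Results were confirmed by cell-free supernatant reverse transcriptase and p24 levels. Each plate was run in triplicate, and the EC50 values from two sister plates were averaged.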

MT4 [4] = assay: The compound was evaluated for inhibition of cytopathic effect of HIV-2ROD in MT-4 cells; format: functional, cell-based, Homo sapiens
CEM-SS [5] = assay: The compound was evaluated for cytotoxicity in CEM-SS cells; format: functional, Homo sapiens; in short: as §1
CEM-SS [6] = assay: The compound was evaluated for uM; format: functional, cell-based, Homo sapiens
[7] = biological target: C-X-C chemokine receptor type 4 (Homo sapiens) (UniProt P61073); assay: Compound was tested for binding of the mAb (12G5) to the Chemokine receptor type 4 at 0.73 uM
C-X-C chemokine receptor type 4 (Homo sapiens), sequence (P61073 whole entry, looked up): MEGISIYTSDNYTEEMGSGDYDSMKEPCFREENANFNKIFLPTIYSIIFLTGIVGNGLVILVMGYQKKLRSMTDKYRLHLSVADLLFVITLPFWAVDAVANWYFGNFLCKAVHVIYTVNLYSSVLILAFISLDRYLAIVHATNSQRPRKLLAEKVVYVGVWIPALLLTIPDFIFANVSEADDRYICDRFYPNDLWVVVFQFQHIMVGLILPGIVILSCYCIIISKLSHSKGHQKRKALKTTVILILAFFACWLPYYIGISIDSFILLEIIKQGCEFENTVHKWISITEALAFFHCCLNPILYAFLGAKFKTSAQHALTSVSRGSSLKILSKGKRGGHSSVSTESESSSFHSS

[8] = biological target: C-X-C chemokine receptor type 4 (Homo sapiens) (UniProt P61073); assay: Compound was tested for binding of the mAb (12G5) to the Chemokine receptor type 4 at 0.13 uM
[9] = biological target: T-cell surface glycoprotein CD4 (Homo sapiens) (UniProt P01730); assay: Compound was tested for binding of the mAb (leu3a) to the CD4 receptor at 3.2 uM
In short: (§2)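 The assay measured Leu3a monoclonal antibody binding to cell-surface CD4 at each listed concentration. Read-out was % positive cells and % inhibition relative to controls, including an isotype mAb.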

[10] = biological target: C-X-C chemokine receptor type 4 (Homo sapiens) (UniProt P61073); assay: Compound was tested for binding of the mAb (12G5) to the Chemokine receptor type 4 at 3.7 uM
[11] = biological target: T-cell surface glycoprotein CD4 (Homo sapiens) (UniProt P01730); assay: Compound was tested for binding of the mAb (leu3a) to the CD4 receptor at 18 uM; in short: as §2
[12] = biological target: C-X-C chemokine receptor type 4 (Homo sapiens) (UniProt P61073); assay: Compound was tested for binding of the mAb (12G5) to the Chemokine receptor type 4 at 18 uM
[13] = biological target: C-X-C chemokine receptor type 4 (Homo sapiens) (UniProt P61073); assay: Compound was tested for binding of the mAb (12G5) to the CXCR4 receptor at 18 uM
[14] = biological target: C-X-C chemokine receptor type 4 (Homo sapiens) (UniProt P61073); assay: Compound was tested for binding of the mAb (12G5) to the Chemokine receptor type 4at 3.2 uM
[15] = biological target: C-X-C chemokine receptor type 4 (Homo sapiens) (UniProt P61073); assay: Compound was tested for binding of the mAb (12G5) to the Chemokine receptor type 4 at 0.65 uM
[16] = biological target: C-X-C chemokine receptor type 4 (Homo sapiens) (UniProt P61073); assay: Compound was tested for binding of the mAb (12G5) to the CXCR4 receptor at 92 uM
[17] = biological target: T-cell surface glycoprotein CD4 (Homo sapiens) (UniProt P01730); assay: Compound was tested for binding of the mAb (leu3a) to the CD4 receptor at 81 uM; in short: as §2
[18] = biological target: C-X-C chemokine receptor type 4 (Homo sapiens) (UniProt P61073); assay: Compound was tested for binding of the mAb (12G5) to the Chemokine receptor type 4 at 16 uM
[19] = biological target: T-cell surface glycoprotein CD4 (Homo sapiens) (UniProt P01730); assay: Compound was tested for binding of the mAb (leu3a) to the CD4 receptor at 0.15 uM; in short: as §2
[20] = biological target: C-X-C chemokine receptor type 4 (Homo sapiens) (UniProt P61073); assay: Compound was tested for binding of the mAb (12G5) to the Chemokine receptor type 4 at 81 uM
[21] = biological target: T-cell surface glycoprotein CD4 (Homo sapiens) (UniProt P01730); assay: Compound was tested for binding of the mAb (leu3a) to the CD4 receptor at 16 uM; in short: as §2
[22] = biological target: T-cell surface glycoprotein CD4 (Homo sapiens) (UniProt P01730); assay: Compound was tested for binding of the mAb (leu3a) to the CD4 receptor at 0.73 uM; in short: as §2
[23] = biological target: T-cell surface glycoprotein CD4 (Homo sapiens) (UniProt P01730); assay: Compound was tested for binding of the mAb (leu3a) to the CD4 receptor at 92 uM; in short: as §2
[24] = biological target: T-cell surface glycoprotein CD4 (Homo sapiens) (UniProt P01730); assay: Compound was tested for binding of the mAb (leu3a) to the CD4 receptor at 3.7 uM; in short: as §2
[25] = biological target: C-X-C chemokine receptor type 4 (Homo sapiens) (UniProt P61073); assay: Compound was tested for binding of the mAb (12G5) to the CChemokine receptor type 4 at 0.73 uM
[26] = biological target: T-cell surface glycoprotein CD4 (Homo sapiens) (UniProt P01730); assay: Compound was tested for binding of the mAb (leu3a) to the CD4 receptor at 0.65 uM; in short: as §2
[27] = biological target: T-cell surface glycoprotein CD4 (Homo sapiens) (UniProt P01730); assay: Compound was tested for binding of the mAb (leu3a) to the CD4 receptor at 0.13 uM; in short: as §2
[28] = biological target: C-X-C chemokine receptor type 4 (Homo sapiens) (UniProt P61073); assay: Compound was tested for binding of the mAb (12G5) to the Chemokine receptor type 4 at 0.15 uM
[29] = biological target: C-X-C chemokine receptor type 4 (Homo sapiens) (UniProt P61073); assay: Compound was tested for binding of the mAb (12G5) to the Chemokine receptor type 4 at 3.2 uM

EC50 (CEM-SS [3]; Homo sapiens, CEM-SS): 12.2 µM
SMILES: CC(C)CCCC(C)[C@H]1CC[C@H]2[C@@H]3CCC4C[C@@H](CCC=C(c5cc(Cl)c(OCc6ccccc6[N+](=O)[O-])c(C(=O)[O-])c5)c5cc(Cl)c(OCc6ccccc6[N+](=O)[O-])c(C(=O)[O-])c5)CC[C@]4(C)[C@H]3CC[C@]12C.[Na+].[Na+] (stereo not given in full)
EC50 (MT4 [1]; Homo sapiens, MT4): > 125 µM
Cytotoxicity (MT4 [2]): 99 µM
EC50 (MT4 [4]; Homo sapiens, MT4): > 125 µM
Cytotoxicity (CEM-SS [5]): >316 µM

EC50 (CEM-SS [6]): Not Active
SMILES: CC(C)CCCC(C)[C@H]1CC[C@H]2[C@@H]3CCC4C[C@@H](CCC=C(c5cc(Cl)c(OCc6ccccc6[N+](=O)[O-])c(C(=O)O)c5)c5cc(Cl)c(OCc6ccccc6[N+](=O)[O-])c(C(=O)O)c5)CC[C@]4(C)[C@H]3CC[C@]12C (stereo not given in full)
Cytotoxicity (MT4 [2]): 108 µM
Cytotoxicity (CEM-SS [5]): 66 µM

SMILES: CC(C)CCCC(C)[C@H]1CC[C@H]2[C@@H]3CCC4C[C@@H](CCC=C(c5cc(Cl)c(OCc6cccc([N+](=O)[O-])c6)c(C(=O)[O-])c5)c5cc(Cl)c(OCc6cccc([N+](=O)[O-])c6)c(C(=O)[O-])c5)CC[C@]4(C)[C@H]3CC[C@]12C.[Na+].[Na+] (stereo not given in full)
EC50 (MT4 [1]; mt4): 48 µM
Cytotoxicity (MT4 [2]): >125 µM
EC50 (CEM-SS [3]; Homo sapiens, CEM-SS): 21.5 µM
EC50 (MT4 [4]; mt4): 29 µM
Cytotoxicity (CEM-SS [5]): >316 µM

SMILES: CC(C)CCCC(C)[C@H]1CC[C@H]2[C@@H]3CCC4C[C@@H](CCC=C(c5cc(Cl)c(OCc6cccc(C(=O)[O-])c6)c(C(=O)[O-])c5)c5cc(Cl)c(OCc6cccc(C(=O)[O-])c6)c(C(=O)[O-])c5)CC[C@]4(C)[C@H]3CC[C@]12C.[Na+].[Na+].[Na+].[Na+] (stereo not given in full)
EC50 (MT4 [1]; mt4): 2.4 µM
Cytotoxicity (MT4 [2]): 35 µM
EC50 (CEM-SS [3]; cem-ss): 7.6 µM
EC50 (MT4 [4]; mt4): > 35 µM
Cytotoxicity (CEM-SS [5]): >316 µM

SMILES: CC(C)CCCC(C)[C@H]1CC[C@H]2[C@@H]3CCC4C[C@@H](CCC=C(c5cc(Cl)c(OCc6cccc(C(=O)O)c6)c(C(=O)O)c5)c5cc(Cl)c(OCc6cccc(C(=O)O)c6)c(C(=O)O)c5)CC[C@]4(C)[C@H]3CC[C@]12C (stereo not given in full)
EC50 (MT4 [1]; Homo sapiens, MT4): 2.2 µM
Cytotoxicity (MT4 [2]): 29 µM
EC50 (CEM-SS [3]; Homo sapiens, CEM-SS): 5.7 µM
EC50 (MT4 [4]; Homo sapiens, MT4): > 29 µM
Cytotoxicity (CEM-SS [5]): >316 µM

SMILES: CC(C)CCCC(C)[C@H]1CC[C@H]2[C@@H]3CCC4C[C@@H](CCC=C(c5cc(Cl)c(OCc6ccc(C(=O)O)cc6)c(C(=O)O)c5)c5cc(Cl)c(OCc6ccc(C(=O)O)cc6)c(C(=O)O)c5)CC[C@]4(C)[C@H]3CC[C@]12C (stereo not given in full)
inhibition [7]: 0%
Positive cells [8]: 99.1%
inhibition [8]: 0%
Positive cells [9]: 3.2%
inhibition [9]: 99%
Positive cells [10]: 99.4%
inhibition [10]: 0%
Positive cells [11]: 1.2%
inhibition [11]: 100%
Positive cells [12]: 99.9%
inhibition [13]: 0%
inhibition [14]: 0%
Positive cells [15]: 99.2%
inhibition [15]: 0%
Positive cells [16]: 99.8%
inhibition [16]: 0%
Positive cells [17]: 1.2%
inhibition [17]: 100%
Positive cells [18]: 99.9%
inhibition [18]: 0%
Positive cells [19]: 99.9%
inhibition [19]: 0%
Positive cells [20]: 99.8%
inhibition [20]: 0%
Positive cells [21]: 2.1%
inhibition [21]: 100%
Positive cells [22]: 99.1%
inhibition [22]: 4%
Positive cells [23]: 1.4%
inhibition [23]: 100%
Positive cells [24]: 7.8%
inhibition [24]: 94%
Positive cells [25]: 99.3%
Positive cells [26]: 99.9%
inhibition [26]: 0%
Positive cells [27]: 99.8%
inhibition [27]: 0%
inhibition [28]: 0%
Positive cells [29]: 99.8%

SMILES: CC(C)CCCC(C)[C@H]1CC[C@H]2[C@@H]3CCC4C[C@@H](CCC=C(c5cc(Cl)c(OCc6ccccc6C(=O)O)c(C(=O)O)c5)c5cc(Cl)c(OCc6ccccc6C(=O)O)c(C(=O)O)c5)CC[C@]4(C)[C@H]3CC[C@]12C (stereo not given in full)
EC50 (MT4 [1]; Homo sapiens, MT4): > 37 µM
Cytotoxicity (MT4 [2]): 37 µM
EC50 (MT4 [4]; Homo sapiens, MT4): > 37 µM
Cytotoxicity (CEM-SS [5]): >316 µM

SMILES: CC(C)CCCC(C)[C@H]1CC[C@H]2[C@@H]3CCC4C[C@@H](CCC=C(c5cc(Cl)c(OCc6ccccc6C(=O)[O-])c(C(=O)[O-])c5)c5cc(Cl)c(OCc6ccccc6C(=O)[O-])c(C(=O)[O-])c5)CC[C@]4(C)[C@H]3CC[C@]12C.[Na+].[Na+].[Na+].[Na+] (stereo not given in full)
EC50 (MT4 [1]; mt4): 22.1 µM
Cytotoxicity (MT4 [2]): 52 µM
EC50 (CEM-SS [3]; cem-ss): 17.9 µM
EC50 (MT4 [4]; mt4): > 52 µM
Cytotoxicity (CEM-SS [5]): >316 µM

EC50 (CEM-SS [6]): Not Active
SMILES: CC(C)CCCC(C)[C@H]1CC[C@H]2[C@@H]3CCC4C[C@@H](CCC=C(c5cc(Cl)c(OCc6ccc([N+](=O)[O-])cc6)c(C(=O)O)c5)c5cc(Cl)c(OCc6ccc([N+](=O)[O-])cc6)c(C(=O)O)c5)CC[C@]4(C)[C@H]3CC[C@]12C (stereo not given in full)
EC50 (MT4 [1]; Homo sapiens, MT4): > 83 µM
Cytotoxicity (MT4 [2]): 83 µM
EC50 (MT4 [4]; mt4): > 83 µM
Cytotoxicity (CEM-SS [5]): >316 µM

SMILES: CC(C)CCCC(C)[C@H]1CC[C@H]2[C@@H]3CCC4C[C@@H](CCC=C(c5cc(Cl)c(O)c(C(=O)O)c5)c5cc(Cl)c(O)c(C(=O)O)c5)CC[C@]4(C)[C@H]3CC[C@]12C (stereo not given in full)
EC50 (MT4 [1]; Homo sapiens, MT4): 3 µM
Cytotoxicity (MT4 [2]): >125 µM
EC50 (MT4 [4]; Homo sapiens, MT4): 4 µM
Cytotoxicity (CEM-SS [5]): >200 µM

EC50 (CEM-SS [3]; Homo sapiens, CEM-SS): 78.2 µM
SMILES: CC(C)CCCC(C)[C@H]1CC[C@H]2[C@@H]3CCC4C[C@@H](CCC=C(c5cc(Cl)c(OCc6ccc([N+](=O)[O-])cc6)c(C(=O)[O-])c5)c5cc(Cl)c(OCc6ccc([N+](=O)[O-])cc6)c(C(=O)[O-])c5)CC[C@]4(C)[C@H]3CC[C@]12C.[Na+].[Na+] (stereo not given in full)
EC50 (MT4 [1]; mt4): 80 µM
Cytotoxicity (MT4 [2]): >125 µM
EC50 (MT4 [4]; mt4): 33 µM
Cytotoxicity (CEM-SS [5]): >316 µM

SMILES: CC(C)CCCC(C)[C@H]1CC[C@H]2[C@@H]3CCC4C[C@@H](CCC=C(c5cc(Cl)c(OCc6cccc([N+](=O)[O-])c6)c(C(=O)O)c5)c5cc(Cl)c(OCc6cccc([N+](=O)[O-])c6)c(C(=O)O)c5)CC[C@]4(C)[C@H]3CC[C@]12C (stereo not given in full)
EC50 (MT4 [1]; mt4): > 125 µM
EC50 (CEM-SS [6]): Not Active
Cytotoxicity (MT4 [2]): 97 µM
EC50 (MT4 [4]; mt4): > 125 µM
Cytotoxicity (CEM-SS [5]): 16 µM
